# How the values were obtained:
# Bacteria [1] = assay: Inhibition of 15N-Labeled beta lactamase TEM-1 (unknown origin) over expressed in Escherichia coli BL21(DE3) cells assessed as residual activity at 1 mM by CENTA relative to control
# Summary of the method: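 TEM-1 (116 nM) screened with inhibitor at 1 mM, hydrolysis of chromogenic CENTA at 300 μM (~8× Km of 36 μM) followed. Activity expressed relative to positive control lacking inhibitor, mean ± standard deviation of at least three replicates. Enzyme purity >83% by SDS-PAGE.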
# [2] = Noncompetitive inhibition of 15N-Labeled beta lactamase TEM-1 (unknown origin) over expressed in Escherichia coli BL21(DE3) cells by CENTA; parameters: species or system Bacteria
# [3] = Competitive inhibition of 15N-Labeled beta lactamase TEM-1 (unknown origin) over expressed in Escherichia coli BL21(DE3) cells by CENTA; parameters: species or system Bacteria
# [4] = Uncompetitive inhibition of 15N-Labeled beta lactamase TEM-1 (unknown origin) over expressed in Escherichia coli BL21(DE3) cells by CENTA; parameters: species or system Bacteria
# Bacteria [5] = assay: Inhibition of 15N-Labeled beta lactamase TEM-1 G1u104Lys/Gly238Ser double mutant (unknown origin) over expressed in Escherichia coli BL21(DE3) cells assessed as residual activity at 1 mM by CENTA relative to control
# Summary of the method: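 TEM-15 produced in E. coli, purified to >83% by SDS-PAGE, used at 56 nM. Inhibitor screened at 1 mM against hydrolysis of the chromogenic substrate CENTA (300 μM). Activity expressed relative to the positive control without inhibitor, as mean ± standard deviation of at least three replicates.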
# [6] = Inhibition of 15N-Labeled beta lactamase TEM-1 (unknown origin) over expressed in Escherichia coli BL21(DE3) cells by CENTA; parameters: species or system Bacteria
# Summary of the method: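 IC50 against TEM-1 from CENTA (300 μM) hydrolysis using two-fold inhibitor dilutions; value derived by fitting a dose-response curve. Enzyme purity >83% by SDS-PAGE.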
# [7] = Inhibition of 15N-Labeled beta lactamase TEM-1 G1u104Lys/Gly238Ser double mutant (unknown origin) over expressed in Escherichia coli BL21(DE3) cells by CENTA; parameters: species or system Bacteria
# Summary of the method: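 TEM-15 from E. coli expression, purified to >83% by SDS-PAGE. Hydrolysis of the chromogenic substrate CENTA (300 μM) monitored across two-fold inhibitor dilutions. IC50 obtained by fitting a dose-response curve.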
SMILES,Activity (Bacteria [1]),Ki [2],Ki [3],Ki [4],Activity (Bacteria [5]),IC50 [6],IC50 [7]
COc1ccc(CN2[C@@H](Cc3ccc(F)cc3)C(=O)N(CC(=O)O)S2(=O)=O)cc1,124%,,,,,,
COc1ccc(CN2[C@@H](Cc3ccc(Br)cc3)C(=O)N(CC(=O)O)S2(=O)=O)cc1,92%,,,,,,
O=C(O)CN1C(=O)[C@H](Cc2ccc(F)cc2)N(Cc2ccc([N+](=O)[O-])cc2)S1(=O)=O,101%,,,,,,
O=C(O)CN1C(=O)[C@H](Cc2ccc(Br)cc2)N(Cc2ccc([N+](=O)[O-])cc2)S1(=O)=O,100%,,,,,,
O=C(O)CN1C(=O)[C@H](Cc2ccc(F)cc2)N(Cc2ccc(Br)cc2)S1(=O)=O,34%,510 µM,55 µM,455 µM,53%,510 µM,
O=C(O)CN1C(=O)[C@H](Cc2ccc(Br)cc2)N(Cc2ccc(Br)cc2)S1(=O)=O,10%,300 µM,32 µM,268 µM,0%,300 µM,130 µM

# Reference: ChEMBL document CHEMBL4715891, “Development of sulfahydantoin derivatives as β-lactamase inhibitors” (Bioorg Med Chem Lett, 2021)
